From ChEMBL document CHEMBL1828519, “Tricyclic thiazolopyrazole derivatives as metabotropic glutamate receptor 4 positive allosteric modulators” (J Med Chem, 2011)
Converted amounts (≈) assume the structure as drawn.

Experiments:
[1] = Apparent permeability of the compound by PAMPA assay; assay type: ADME
How it was run: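 Passive permeability measured in a PAMPA assay.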

[2] = molecular target: T1, Metabotropic glutamate receptor 4 (Homo sapiens, UniProt Q14833); test: Positive allosteric modulation of human mGlu4 receptor expressed in BHK cells assessed as potentiation of glutamate-induced response after 1 hr by FLIPR assay relative to glutamate; assay type: cell-based
How it was run: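 BHK cells stably co-expressing human mGlu4 and murine G-protein […], grown in DMEM at 37 °C, 5% CO₂. Cells seeded 24 h before assay, then loaded with Calcium 3 no-wash dye in HBSS/HEPES pH 7.4 with 0.1% BSA and 2.5 mM probenecid for 1 h at 37 °C. FLIPR calcium read after stimulation with EC₂₀ glutamate plus compound. Emax is percent of maximal glutamate response. Mean of ≥2 independent duplicate experiments.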

[3] = molecular target: T1, Metabotropic glutamate receptor 4; test: Positive allosteric modulation of human mGlu4 receptor expressed in BHK cells assessed as potentiation of glutamate-induced calcium mobilization after 1 hr by FLIPR assay; assay type: functional, cell-based
How it was run: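 Stable BHK line co-expressing human mGlu4 and murine Gα15, plated on poly-D-lysine 24 h ahead. Cells loaded 1 h at 37 °C, 5% CO2 with Calcium 3 dye in HBSS/20 mM HEPES pH 7.4, 0.1% BSA, 2.5 mM probenecid. Test agent added with an EC20 glutamate challenge. Peak fluorescence change read by FLIPR and fitted to the Hill equation. At least two independent runs in duplicate, means reported.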

[4] = Kinetic solubility of the compound at pH 7.4 at room temperature; assay type: physicochemical; details: buffer, read-out: Kinetic_solubility
How it was run: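 Kinetic solubility measured from DMSO stock solutions at room temperature. Assay run at the pH named in each line.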

[5] = Intrinsic clearance in human microsomes; assay type: ADME, Microsome
How it was run: (§1)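 Intrinsic clearance measured in rat and human liver microsomes. Hepatic blood flow references given as 20 mL/min for rat and 1.5 L/min for human.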

[6] = Intrinsic clearance in rat microsomes; assay type: ADME, Microsome; how it was run: as §1
[7] = Plasma protein binding in rat; assay type: ADME, cell-free; details: read-out: PPB (converted)
[8] = Plasma protein binding in human; assay type: ADME, cell-free; details: read-out: PPB (converted)

T1 sequence (Q14833 whole entry): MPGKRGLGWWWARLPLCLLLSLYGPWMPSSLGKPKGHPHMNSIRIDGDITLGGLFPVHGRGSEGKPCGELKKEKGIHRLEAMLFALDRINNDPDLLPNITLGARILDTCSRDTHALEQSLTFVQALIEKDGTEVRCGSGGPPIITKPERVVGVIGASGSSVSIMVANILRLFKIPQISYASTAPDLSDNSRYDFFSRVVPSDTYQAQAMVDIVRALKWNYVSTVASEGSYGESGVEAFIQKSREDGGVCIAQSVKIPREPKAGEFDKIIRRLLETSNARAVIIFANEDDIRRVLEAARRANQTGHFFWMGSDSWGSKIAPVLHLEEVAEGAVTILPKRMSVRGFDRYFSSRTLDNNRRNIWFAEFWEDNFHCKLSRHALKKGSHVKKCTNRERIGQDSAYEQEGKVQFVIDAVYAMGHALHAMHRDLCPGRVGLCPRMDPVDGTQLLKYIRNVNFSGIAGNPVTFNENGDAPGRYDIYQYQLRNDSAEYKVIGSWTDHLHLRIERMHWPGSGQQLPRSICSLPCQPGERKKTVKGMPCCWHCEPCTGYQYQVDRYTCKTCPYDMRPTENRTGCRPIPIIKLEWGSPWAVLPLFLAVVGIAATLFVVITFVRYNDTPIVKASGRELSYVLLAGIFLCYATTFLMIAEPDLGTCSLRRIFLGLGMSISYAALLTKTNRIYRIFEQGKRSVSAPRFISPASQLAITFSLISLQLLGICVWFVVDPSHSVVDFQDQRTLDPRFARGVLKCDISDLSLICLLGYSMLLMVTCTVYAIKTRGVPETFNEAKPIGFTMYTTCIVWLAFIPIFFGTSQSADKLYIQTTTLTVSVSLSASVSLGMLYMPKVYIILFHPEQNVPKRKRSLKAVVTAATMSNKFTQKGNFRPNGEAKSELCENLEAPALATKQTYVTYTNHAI

Compound | Papp [1] | Emax [2] | EC50 [3] | solubility kinetic [4] | other results
Cc1cc(C)nc(Nc2nc3c(s2)CCCc2[nH]ncc2-3)c1 | 1.2 ×10⁻⁶ cm/s |  | > 10000 nM | 0.4 µM (≈ 0.125 µg/mL) | 
COc1ccnc(Nc2nc3c(s2)CCCc2[nH]ncc2-3)n1 | 0.3 ×10⁻⁶ cm/s |  | 100 nM | 0.6 µM (≈ 0.189 µg/mL) | 
Cc1n[nH]cc1-c1csc(Nc2ccccn2)n1 |  | 79% | 56 nM |  | 
c1cnc(Nc2nc3c(s2)CCCc2[nH]ncc2-3)cn1 | 3.8 ×10⁻⁶ cm/s |  | > 10000 nM | 78 µM (≈ 22.2 µg/mL) | 
O=C(Nc1cc(Cl)cc(Cl)c1)[C@H]1CCCC[C@H]1C(=O)O |  | 120% | 750 nM |  | 
c1cc(Nc2nc3c(s2)CCc2[nH]ncc2-3)ccn1 | 2.5 ×10⁻⁶ cm/s |  | > 10000 nM | 180 µM (≈ 48.5 µg/mL) | 
Cc1cc(Nc2nc3c(s2)CCCc2[nH]ncc2-3)[nH]n1 | 15 ×10⁻⁶ cm/s |  | 2400 nM | 10 µM (≈ 2.86 µg/mL) | 
Cc1ccc(Nc2nc3c(s2)CCc2n[nH]cc2-3)nc1 | 1.9 ×10⁻⁶ cm/s | 12% | > 10000 nM | < 0.1 µM | 
c1cnc(Nc2nc3c(s2)CCc2n[nH]cc2-3)nc1 |  | 180% |  |  | 
c1cnc(Nc2nc3c(s2)CCCc2n[nH]cc2-3)cn1 |  | 18% |  |  | 
N#Cc1cccc(Nc2nc3c(s2)CCCc2[nH]ncc2-3)n1 | < 0.1 ×10⁻⁶ cm/s |  | 4900 nM | < 0.1 µM | 
Cc1cccc(Nc2nc3c(s2)CCCc2[nH]ncc2-3)n1 | 4.9 ×10⁻⁶ cm/s |  | 140 nM | 110 µM (≈ 32.7 µg/mL) | 
c1csc(Nc2nc3c(s2)CCCc2n[nH]cc2-3)n1 |  | 35% | > 10000 nM |  | 
COc1cccc(Nc2nc3c(s2)CCCc2[nH]ncc2-3)n1 | 0.1 ×10⁻⁶ cm/s |  | 650 nM | 0.1 µM (≈ 0.0313 µg/mL) | 
Cc1[nH]ncc1-c1nc(Nc2ccccn2)sc1C |  | 19% | > 10000 nM |  | 
c1ccc(Nc2nc3c(s2)CCc2n[nH]cc2-3)cc1 |  | 160% |  |  | 
Cc1nc2ccccc2nc1N/N=C/c1ccc(O)cc1 |  | 144% |  |  | 
Fc1cccc(Nc2nc3c(s2)CCCc2[nH]ncc2-3)n1 | 0.1 ×10⁻⁶ cm/s |  | 105 nM | 0.2 µM (≈ 0.0603 µg/mL) | 
Cc1ccnc(Nc2nc3c(s2)CCCc2[nH]ncc2-3)n1 | 0.5 ×10⁻⁶ cm/s |  | 51 nM | 0.6 µM (≈ 0.179 µg/mL) | 
Cn1ccc(Nc2nc3c(s2)CCCc2[nH]ncc2-3)n1 | 19 ×10⁻⁶ cm/s |  | 3000 nM | 160 µM (≈ 45.8 µg/mL) | 
Cc1cccnc1Nc1nc2c(s1)CCCc1[nH]ncc1-2 | 8 ×10⁻⁶ cm/s |  | 3400 nM | 0.2 µM (≈ 0.0595 µg/mL) | 
c1[nH]nc2c1-c1nc(NC3CCCCC3)sc1CCC2 | 2.8 ×10⁻⁶ cm/s | 150% | 1300 nM | < 0.1 µM | 
c1cncc(Nc2nc3c(s2)CCCc2n[nH]cc2-3)c1 |  | 26% |  |  | 

Compound | Papp [1] | Emax [2] | EC50 [3] | solubility kinetic [4] | other results
c1cc(Nc2nc3c(s2)CCc2n[nH]cc2-3)ccn1 |  | 10% |  |  | 
CN(C)c1cccc(Nc2nc3c(s2)CCCc2[nH]ncc2-3)n1 | < 0.1 ×10⁻⁶ cm/s |  | 340 nM | < 0.1 µM | 
Cc1cc(C)nc(Nc2nc3c(s2)CCc2[nH]ncc2-3)c1 | 1 ×10⁻⁶ cm/s |  | > 10000 nM | 0.1 µM (≈ 0.0297 µg/mL) | 
Cc1cc(C)nc(Nc2nc3c(s2)CCc2n[nH]cc2-3)c1 |  | 11% |  |  | 
COc1ccnc(Nc2nc3c(s2)CCCc2n[nH]cc2-3)n1 |  | 230% |  |  | 
Cc1cc(C)cc(-n2ncc3c(N4CCCC(C)C4)ncnc32)c1 (stereo not given) |  | 100% | 4600 nM |  | 
Fc1ccc(Nc2nc3c(s2)CCCc2[nH]ncc2-3)nc1 | 0.3 ×10⁻⁶ cm/s |  | 750 nM | < 0.1 µM | 
c1cc(Nc2nc3c(s2)CCCc2[nH]ncc2-3)[nH]n1 | 25 ×10⁻⁶ cm/s |  | 3200 nM | 190 µM (≈ 51.7 µg/mL) | 
c1cnc(Nc2nc3c(s2)CCCc2n[nH]cc2-3)nc1 |  | 160% |  |  | 
c1cncc(Nc2nc3c(s2)CCCc2[nH]ncc2-3)c1 | 35 ×10⁻⁶ cm/s |  | > 10000 nM | 3.8 µM (≈ 1.08 µg/mL) | 
Cc1cccc(Nc2nc3c(s2)CCc2[nH]ncc2-3)n1 | 2 ×10⁻⁶ cm/s |  | 910 nM | 2.9 µM (≈ 0.822 µg/mL) | CL [5]: 48 L/min; CL [6]: 400 mL/min
Cc1sc(Nc2ccccn2)nc1-c1cn[nH]c1 |  | 100% | 13 nM |  | 
Cc1ccnc(Nc2nc3c(s2)CCc2n[nH]cc2-3)c1 | 12.4 ×10⁻⁶ cm/s | 11% | > 10000 nM | 9 µM (≈ 2.55 µg/mL) | 
c1cncc(Nc2nc3c(s2)CCc2n[nH]cc2-3)c1 |  | 11% |  |  | 
c1cncc(Nc2nc3c(s2)CCc2[nH]ncc2-3)c1 | 18.7 ×10⁻⁶ cm/s |  | > 10000 nM | 17 µM (≈ 4.58 µg/mL) | 
c1cnc(Nc2nc3c(s2)CCc2[nH]ncc2-3)nc1 | 3.4 ×10⁻⁶ cm/s |  | 65 nM | 20 µM (≈ 5.41 µg/mL) | CL [5]: 4.4 L/min; CL [6]: 42 mL/min; fraction unbound [7]: 0.105; fraction unbound [8]: 0.036
Cc1ccc(N2C(=O)c3ccccc3NC2C(C)c2ccccc2)cc1 (stereo not given) |  | 129% |  |  | 
c1ccc(Nc2nc3c(s2)CCc2n[nH]cc2-3)nc1 |  | 150% |  |  | 
c1cc(Nc2nc3c(s2)CCCc2[nH]ncc2-3)nc(N2CCCC2)c1 | 0.1 ×10⁻⁶ cm/s |  | > 10000 nM | < 0.1 µM | 
Clc1cccc(Nc2nc3c(s2)CCCc2[nH]ncc2-3)n1 | 15.4 ×10⁻⁶ cm/s |  | 1100 nM | 38 µM (≈ 12.1 µg/mL) | 
c1ccc(Nc2nc3c(s2)CCc2[nH]ncc2-3)cc1 | < 0.1 ×10⁻⁶ cm/s |  | 2200 nM | < 0.1 µM | 
Cc1ccc(Nc2nc3c(s2)CCCc2[nH]ncc2-3)nc1 | 2.7 ×10⁻⁶ cm/s |  | > 10000 nM | < 0.1 µM | 
O=C(Nc1ccccc1)[C@]12C[C@H]1/C(=N\O)c1ccccc1O2 |  | 120% |  |  | 

More lines, main results first:

Papp [1] | Emax [2] | EC50 [3] | solubility kinetic [4] | Compound | other results
38.8 ×10⁻⁶ cm/s | 76% | 2700 nM | 30 µM (≈ 9.4 µg/mL) | OCc1cccc(Nc2nc3c(s2)CCCc2n[nH]cc2-3)n1 | 
 | 28% |  |  | Cc1ccc(Nc2nc3c(s2)CCCc2n[nH]cc2-3)nc1 | 
0.1 ×10⁻⁶ cm/s | 90% | 390 nM | 0.1 µM (≈ 0.0357 µg/mL) | COCCOc1cccc(Nc2nc3c(s2)CCCc2n[nH]cc2-3)n1 | 
 | 170% |  |  | Fc1ccc(Nc2nc3c(s2)CCCc2n[nH]cc2-3)nc1 | 
41 ×10⁻⁶ cm/s | 150% | 1300 nM | 1.8 µM (≈ 0.512 µg/mL) | c1cc(Nc2nc3c(s2)CCCc2n[nH]cc2-3)ncn1 | 
31 ×10⁻⁶ cm/s | 6.3% | > 10000 nM | 21 µM (≈ 6.27 µg/mL) | Cc1ccc(Nc2nc3c(s2)CCCc2n[nH]cc2-3)nn1 | 
 | 170% |  |  | Fc1cccc(Nc2nc3c(s2)CCCc2n[nH]cc2-3)n1 | 
 | 4% |  |  | Cc1cc(C)nc(Nc2nc3c(s2)CCCc2n[nH]cc2-3)c1 | 
 | 210% |  |  | Cc1ccnc(Nc2nc3c(s2)CCCc2n[nH]cc2-3)n1 | 
 | 150% |  |  | CN(C)c1cccc(Nc2nc3c(s2)CCCc2n[nH]cc2-3)n1 | 
 | 39% |  |  | Cc1cc(Nc2nc3c(s2)CCCc2n[nH]cc2-3)n[nH]1 | 
 | 100% |  |  | COc1cccc(Nc2nc3c(s2)CCCc2n[nH]cc2-3)n1 | 
 | 120% |  |  | Cc1cccc(Nc2nc3c(s2)CCc2n[nH]cc2-3)n1 | 
 | 84% |  |  | Cc1cccnc1Nc1nc2c(s1)CCCc1n[nH]cc1-2 | 
 | 50% |  |  | N#Cc1cccc(Nc2nc3c(s2)CCCc2n[nH]cc2-3)n1 | 
 | 14% |  |  | c1cc(Nc2nc3c(s2)CCCc2n[nH]cc2-3)nc(N2CCCC2)c1 | 
 | 200% |  |  | Cc1cccc(Nc2nc3c(s2)CCCc2n[nH]cc2-3)n1 | 
< 0.1 ×10⁻⁶ cm/s | 78% | 290 nM | < 0.1 µM | CCOc1cccc(Nc2nc3c(s2)CCCc2n[nH]cc2-3)n1 | 
 | 220% |  |  | Clc1cccc(Nc2nc3c(s2)CCCc2n[nH]cc2-3)n1 | 
 | 120% |  |  | c1ccc(Nc2nc3c(s2)CCCc2n[nH]cc2-3)nc1 | 
3.1 ×10⁻⁶ cm/s | 63% | 600 nM | 0.9 µM (≈ 0.294 µg/mL) | CCNc1cccc(Nc2nc3c(s2)CCCc2n[nH]cc2-3)n1 | 
 | 130% |  |  | Cn1ccc(Nc2nc3c(s2)CCCc2n[nH]cc2-3)n1 | 
0.1 ×10⁻⁶ cm/s | 5% | > 10000 nM | 1.9 µM (≈ 0.649 µg/mL) | COC(=O)c1cccc(Nc2nc3c(s2)CCCc2n[nH]cc2-3)n1 | 
 | 140% |  |  | c1cc(Nc2nc3c(s2)CCCc2n[nH]cc2-3)n[nH]1 | 
